T cruzi inh: T. cruzi replication inhibition; T. cruzi beta-gal in NIH3T3, luminescence, 90 h; actives 1.4% (n = 300,000); inhibition, % (no concentration beside the values);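 active = mean inhibition across valid replicates above about 55%, limit read from the data; inconclusive = mean below that limit but half or more replicates reach it; inactive = mean below it, under half of replicates reach it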;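 also: signal also drops with host cell toxicity which is not excluded here; 0% = plate median of DMSO wells and 100% = zero luminescence signal; higher percent means less beta-gal luminescence so fewer parasites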
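System: Mouse NIH/3T3 fibroblasts infected with β-gal-expressing T. cruzi Tulahuen C4 | Quantity: NIH/3T3 cells, 5,000 per well | Reagent: 5000 reporter trypomastigotes per well | Dosing: Compound pinned at 50 nL/well, DMSO | Schedule: 3 h host attachment, then at least 90 h co-culture | Detection: GalScreen luminescence, 60 min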
AI-2 QS mod: Vibrio harveyi AI-2 quorum sensing modulation. Vibrio harveyi JMH597 AI-2 luminescence/OD600 ratio, 9 h; hits give low values; strain lacks LuxN and CqsS sensors; 0 = neutral-control median. activity change, % at 7.5 µM. actives 0.4% (n = 300,000); in the data active = activity change below about -75%, passing the limit was not always enough; inconclusive = no clear call, values can overlap the other calls;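 also: luminescence divided by OD600 gain over 9 h not by final OD600 alone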
PolyA inhibitor: yeast polyadenylation inhibition; S. cerevisiae SKY197-pL101 polyadenylation reporter, beta-gal luminescence; efflux-impaired pdr1/pdr3 knockout yeast; score 100 = 6 SD above DMSO; activity score, % at 12 µM; actives 0.02% (n = 300,000);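 active = lowest replicate activity score at least 50, where 100 means six control SD above control mean; inconclusive = lowest score under 50 but half or more replicates reach 50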;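 also: yeast exposed to compound for 9 h at 30 °C; higher score means more reporter readthrough which indicates perturbed polyadenylation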
Efflux pump mplx: inhibitors of Candida antifungal efflux pumps expressed in yeast. S. cerevisiae Candida pump triplex, Nile Red efflux. inhibition, % at 10 µM. actives 0.44% (n = 330,000);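 active = plate passing quality check with inhibition over a set limit, or well fluorescence over plate mean plus 4 SD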;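 also: Nile Red retained in pooled yeast measured as flow cytometry median fluorescence; 0% = buffer negative control and 100% = Enniatin B positive control; higher means more Nile Red kept so more efflux inhibition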
HDAC3 inh: blocks human histone deacetylase 3; O15379; recombinant HDAC3, fluorogenic peptide/trypsin coupled, fluorescence; inhibition, % at 8.3 µM; actives 0.15% (n = 320,000); in the data active = inhibition above about 26%, passing the limit was not always enough; inconclusive = no clear call, values can overlap the other calls
Target sequence (O15379 whole entry, looked up): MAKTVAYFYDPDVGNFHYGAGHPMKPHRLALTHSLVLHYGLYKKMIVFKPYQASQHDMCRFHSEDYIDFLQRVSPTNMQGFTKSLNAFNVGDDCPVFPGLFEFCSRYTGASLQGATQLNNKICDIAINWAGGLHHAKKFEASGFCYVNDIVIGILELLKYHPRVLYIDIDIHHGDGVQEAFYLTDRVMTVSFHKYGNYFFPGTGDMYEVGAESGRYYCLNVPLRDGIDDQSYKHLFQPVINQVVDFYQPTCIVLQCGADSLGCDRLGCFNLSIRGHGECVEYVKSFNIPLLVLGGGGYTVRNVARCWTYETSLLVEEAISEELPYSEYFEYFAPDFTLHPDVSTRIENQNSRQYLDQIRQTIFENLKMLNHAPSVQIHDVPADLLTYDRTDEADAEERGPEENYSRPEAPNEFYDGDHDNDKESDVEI
* marks the source's active call; other numbers are inactive results; ? = inconclusive; nt = not tested or not shown. In the library only some 2.2% were active in any assay of this set; here they are far more common.

SMILES | T cruzi inh | AI-2 QS mod | PolyA inhibitor | Efflux pump mplx | HDAC3 inh
CCN(CC)c1ccc(NC(=O)c2ccc3c(c2)c(C)c(C)n3C)cc1 | 69* | 36 | -8 | 0 | 18
CC(COc1cccc2ccccc12)CN1CCN(C)CC1 (stereo not drawn) | 66* | 10 | 16 | 0 | 1
S=C1Cc2ccccc2N1 | 60* | -41 | 3 | nt | nt
COc1ccccc1CN1C[C@@H]2C[C@@H](c3ccc(C)c(C)c3)N3CCC[C@@]23C1=O | 68* | 1 | -3 | 0 | -6
Cc1cc(C)cc(-n2c(N)c(C(=O)Nc3c(C)n(C)n(-c4ccccc4)c3=O)c3nc4ccccc4nc32)c1 | 56* | 11 | 13 | 0 | -2
COc1ccc(C(=O)C2CCCN(Cc3cnc(N4CCOCC4)s3)C2)c(OC)c1 (stereo not drawn) | 61* | 3 | 15 | 0 | -3
O=C(O)CCCN1C(=O)C(=O)/C(=C(/O)c2ccccc2)C1/C=C/c1ccccc1 (stereo not drawn) | 6 | 22 | 2 | 0 | 8
Cc1nnc(-c2cccc(Br)c2)c2cn(-c3cccc(Br)c3)nc12 | 60* | 3 | -19 | 0 | -4
CC(C)Cc1ccc(CN2CCCC(NC(=O)Cn3cnnn3)C2)cc1 (stereo not drawn) | ? | 8 | 21 | 0 | 0
CCC(=O)N1CCN(c2ccc(NC(=O)c3ccc([N+](=O)[O-])o3)cc2)CC1 | 72* | 63 | 26 | nt | nt
Cc1ccc(SCCN2CCN(Cc3ccccc3)CC2)cc1 | 73* | 31 | -10 | 0 | -1
CC(=O)NCCC(=O)Nc1nc(-c2ccc3ccccc3c2)cs1 | 60* | 6 | -7 | nt | nt
CC(=O)Nc1cccn(Cc2c(Cl)cccc2Cl)c1=O | 1 | 13 | 11 | 0 | 2
O=C(NCCC(=O)N1CCCC1)c1ccccc1Cl | -7 | 18 | 4 | 1 | 8
Cc1c(C)c(C)c2[nH]c(-c3ccc4c(c3)OCO4)nc2c1C | 58* | 6 | 35 | 0 | -6
O=C(CN1C(=O)c2ccccc2S1(=O)=O)Nc1cccc(S(=O)(=O)N2CCCCC2)c1 | nt | nt | nt | 0 | -2
O=C(CCCc1ccccc1)N1CCN(C2CCCCC2)CC1 | -30 | 1 | ? | 0 | -1
CC(C)N1C(=O)/C(=C\c2nc3ccccc3c(=O)n2-c2ccccc2)c2ccccc21 | 71* | 25 | -7 | 0 | 11
CCN(C(=O)c1ccco1)C1C2CC3CC(C2)CC1C3 (stereo not drawn) | 4 | 20 | -15 | 0 | nt
CCOc1cc(CNCCO)cc(Br)c1OCc1ccccc1Cl | 32 | 10 | 6 | 0 | -7
O=S(=O)(c1ccc(Cl)cc1)N1CCN(C(=S)Nc2ccccc2F)CC1 | 6 | 0 | 8 | 0 | -4
Oc1ccc(/C=N/Nc2cc(N3CCOCC3)nc(N3CCOCC3)n2)cc1O | 6 | 12 | -1 | 0 | 10
COc1cc(/C=C2\SC(=Nc3ccccc3)NC2=O)cc(Cl)c1O | 12 | 61 | 11 | 0 | ?
Cc1ccc2nc(NC(=O)COC(=O)c3ccc(Br)o3)sc2c1 | nt | nt | nt | 0 | 6
CC(C)(C)c1ccc(-c2noc(CNC(=O)c3ccco3)n2)cc1 | 5 | nt | 2 | 0 | -4
SMILES | T cruzi inh | AI-2 QS mod | PolyA inhibitor | Efflux pump mplx | HDAC3 inh
Cc1ccc(S(=O)(=O)c2c(C)nn(C(C)(C)C)c2OC(=O)CC(C)C)cc1 | 1 | 17 | -5 | 0 | 1
C/C(Cl)=C\Cn1c(O)c(N=NC(N)=S)c2cc(Br)ccc21 | 77* | 4 | -27 | 0 | 3
CCOC(=O)CSC(=S)NC(=O)c1ccc(OC)cc1 | -18 | 27 | -25 | 0 | 79*
O=C(CCC1N=C2c3ccccc3N=C(SCC(=O)NCc3ccco3)N2C1=O)NCc1ccco1 (stereo not drawn) | -10 | 18 | 5 | 0 | 0
CS(=O)(=O)NCCSCc1c(Cl)cccc1Cl | 75* | 11 | 2 | 0 | 1
CCn1c(NCc2cc(Br)ccc2NS(=O)(=O)c2ccc(C)cc2)nc2ccccc21 | 64* | 3 | -7 | 0 | 17
CCCC(=O)n1nc(-c2ccccc2)nc1SC | -2 | 1 | -22 | 0 | 32*
Cc1ccc(SCCN2CCN(C)CC2)cc1 | 64* | 22 | 20 | 0 | 6
Cc1cc[n+](C(C)C(=O)c2ccc(-c3ccccc3)cc2)cc1 (stereo not drawn) | 73* | 26 | nt | 0 | -4
O=C(CC1SC(N2CCCCC2)=NC1=O)Nc1cccc(C(=O)Nc2ncccc2O)c1 (stereo not drawn) | 2 | 7 | -17 | 0 | 65*
CCC(C)(C)c1ccc(OCCCC[n+]2ccccc2)c(C(C)(C)CC)c1 | 58* | 27 | nt | 1 | 7
O=S1(=O)C=C(Sc2nnc(-c3ccccc3)o2)c2ccccc21 | 63* | -32 | -92 | 0 | -3
Cc1ccc2nc(-c3ccccc3)cc(C(=O)N3CCN(c4ccccc4O)CC3)c2c1 | 9 | 6 | -14 | 0 | 19
Cc1nn(CC(=O)NCCc2cccs2)c(=O)c2nn(-c3ccccc3)c(C)c12 | -1 | 0 | 2 | 0 | -2
O=c1c2sc3nc(N4CCOCC4)c4c(c3c2ncn1-c1ccccc1)CCCC4 | 22 | 7 | 11 | 0 | -3
C=CC[C@@H](CC(=O)N(CCO)Cc1ccccc1)C(=O)N[C@H](C)COC(=O)[C@@H](CC=C)Cc1ccc(F)cc1 | nt | nt | nt | 0 | 8
CCNC(=O)c1cccc(NC(=O)CC2SC(N3CCCCC3)=NC2=O)c1 (stereo not drawn) | -8 | 28 | 18 | 0 | -10
CCOc1ccc2nc(NC(=O)c3ccccn3)sc2c1 | 46 | 15 | -14 | 0 | 7
CCOC(=O)C1(C)NC(c2ccco2)C2C(=O)N(CC)C(=O)C21 (stereo not drawn) | -2 | 10 | 17 | 0 | 5
c1ccc(COc2ccc(-c3sc(Nc4ccccc4)n[n+]3-c3ccccc3)cc2)cc1 | 32 | 22 | 7 | 0 | 3
O=C1NC[C@@H](c2ccccc2)OC(=O)[C@@H](Cc2ccc(F)cc2)CC/C=C/C[C@@H]1CC(=O)N(CCO)Cc1ccccc1 | nt | nt | nt | 0 | -2
Cn1cccc1C(=O)NC(=O)COC(=O)c1cc(Cl)ccc1[N+](=O)[O-] | -21 | 9 | -10 | 0 | 2
CCC(=O)NC(c1ccc(OC)c(OC)c1)c1cc(Cl)c2cccnc2c1O (stereo not drawn) | 62* | -12 | -15 | nt | nt
Cc1ccc(N=Nc2ccc(O)c3ncccc23)cc1 | 57* | 26 | -13 | 0 | 4
O=C(Oc1cc(=O)n2ccccc2n1)c1ccccc1 | -8 | 23 | -14 | 0 | 38*
O=C(N/N=C/c1ccc([N+](=O)[O-])o1)c1cn(-c2ccccc2)nc1-c1ccc(Cl)cc1 | 64* | 13 | -26 | 0 | 6

Screens (PubChem)
